Assay results as given in ChEMBL document CHEMBL5137066, “Discovery of BLU-945, a Reversible, Potent, and Wild-Type-Sparing Next-Generation EGFR Mutant Inhibitor for Treatment-Resistant Non-Small-Cell Lung Cancer” (J Med Chem, 2022).

Assays:
[1] = Efflux ratio of apparent permeability in MDCK-MDR1 cells; type: ADME, cell-based, Canis lupus familiaris; details: dog
[2] = target: T1, Epidermal growth factor receptor (Homo sapiens, UniProt P00533); test: Inhibition of wild type EGFR in human A-431 cells preincubated for 4 to 5 hrs followed by EGF stimulation for 10 mins by AlphaLISA method; type: cell-based
T1 sequence (P00533 whole entry): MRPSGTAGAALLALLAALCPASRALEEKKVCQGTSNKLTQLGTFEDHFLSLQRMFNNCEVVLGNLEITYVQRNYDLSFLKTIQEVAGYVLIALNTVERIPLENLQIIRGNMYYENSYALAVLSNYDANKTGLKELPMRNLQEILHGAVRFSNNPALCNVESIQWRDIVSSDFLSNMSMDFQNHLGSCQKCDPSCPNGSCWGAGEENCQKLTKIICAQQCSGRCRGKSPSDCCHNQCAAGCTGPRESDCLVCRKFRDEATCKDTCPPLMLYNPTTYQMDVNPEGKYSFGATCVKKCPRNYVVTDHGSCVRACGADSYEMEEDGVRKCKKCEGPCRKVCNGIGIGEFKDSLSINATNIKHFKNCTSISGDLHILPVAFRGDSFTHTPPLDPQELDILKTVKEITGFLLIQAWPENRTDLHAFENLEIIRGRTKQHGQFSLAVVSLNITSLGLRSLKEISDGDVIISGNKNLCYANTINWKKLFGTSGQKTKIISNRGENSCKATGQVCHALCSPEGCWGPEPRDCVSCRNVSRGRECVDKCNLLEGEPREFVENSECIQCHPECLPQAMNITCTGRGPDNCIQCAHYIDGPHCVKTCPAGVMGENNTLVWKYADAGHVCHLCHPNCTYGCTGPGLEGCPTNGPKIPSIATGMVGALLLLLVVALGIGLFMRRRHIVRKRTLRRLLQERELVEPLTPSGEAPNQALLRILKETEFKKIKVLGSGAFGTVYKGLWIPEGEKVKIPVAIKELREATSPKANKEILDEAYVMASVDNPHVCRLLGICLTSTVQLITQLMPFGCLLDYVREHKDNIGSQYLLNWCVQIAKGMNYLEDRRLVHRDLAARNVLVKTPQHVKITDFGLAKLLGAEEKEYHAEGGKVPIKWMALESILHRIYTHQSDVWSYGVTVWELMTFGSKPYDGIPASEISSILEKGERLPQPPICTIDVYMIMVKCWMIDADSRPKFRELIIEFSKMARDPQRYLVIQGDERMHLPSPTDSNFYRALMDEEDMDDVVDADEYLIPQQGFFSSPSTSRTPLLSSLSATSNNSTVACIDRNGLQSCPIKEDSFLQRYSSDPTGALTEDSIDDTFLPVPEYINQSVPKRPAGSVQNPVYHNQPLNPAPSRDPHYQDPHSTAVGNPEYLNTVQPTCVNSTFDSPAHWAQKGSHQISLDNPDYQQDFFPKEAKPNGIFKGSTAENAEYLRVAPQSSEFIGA

[3] = target: T1, Epidermal growth factor receptor; test: (§1) Inhibition of N-terminal GST tagged recombinant wild type human EGFR expressed in baculovirus infected Sf9 insect cells expression system using 5-FAM-EEPLYINSFPAKKK-CONH peptide as substrate preincubated for 10 mins followed by peptide substrate addition in presence of ATP
[4] = Apparent permeability across apical to basolateral side in MDCK-MDR1 cells; type: ADME, cell-based, Canis lupus familiaris; details: dog
[5] = target: T2, Epidermal growth factor receptor (Homo sapiens, UniProt P00533, L858R/T790M); test: Inhibition of EGF stimulated EGFR L858R/T790M double mutant phosphorylation in human NCI-H1975 cells preincubated for 4 to 5 hrs followed by EGF stimulation for 10 mins by AlphaLISA method; type: cell-based
T2 sequence (P00533 25-1210 T790M/L858R limits assumed): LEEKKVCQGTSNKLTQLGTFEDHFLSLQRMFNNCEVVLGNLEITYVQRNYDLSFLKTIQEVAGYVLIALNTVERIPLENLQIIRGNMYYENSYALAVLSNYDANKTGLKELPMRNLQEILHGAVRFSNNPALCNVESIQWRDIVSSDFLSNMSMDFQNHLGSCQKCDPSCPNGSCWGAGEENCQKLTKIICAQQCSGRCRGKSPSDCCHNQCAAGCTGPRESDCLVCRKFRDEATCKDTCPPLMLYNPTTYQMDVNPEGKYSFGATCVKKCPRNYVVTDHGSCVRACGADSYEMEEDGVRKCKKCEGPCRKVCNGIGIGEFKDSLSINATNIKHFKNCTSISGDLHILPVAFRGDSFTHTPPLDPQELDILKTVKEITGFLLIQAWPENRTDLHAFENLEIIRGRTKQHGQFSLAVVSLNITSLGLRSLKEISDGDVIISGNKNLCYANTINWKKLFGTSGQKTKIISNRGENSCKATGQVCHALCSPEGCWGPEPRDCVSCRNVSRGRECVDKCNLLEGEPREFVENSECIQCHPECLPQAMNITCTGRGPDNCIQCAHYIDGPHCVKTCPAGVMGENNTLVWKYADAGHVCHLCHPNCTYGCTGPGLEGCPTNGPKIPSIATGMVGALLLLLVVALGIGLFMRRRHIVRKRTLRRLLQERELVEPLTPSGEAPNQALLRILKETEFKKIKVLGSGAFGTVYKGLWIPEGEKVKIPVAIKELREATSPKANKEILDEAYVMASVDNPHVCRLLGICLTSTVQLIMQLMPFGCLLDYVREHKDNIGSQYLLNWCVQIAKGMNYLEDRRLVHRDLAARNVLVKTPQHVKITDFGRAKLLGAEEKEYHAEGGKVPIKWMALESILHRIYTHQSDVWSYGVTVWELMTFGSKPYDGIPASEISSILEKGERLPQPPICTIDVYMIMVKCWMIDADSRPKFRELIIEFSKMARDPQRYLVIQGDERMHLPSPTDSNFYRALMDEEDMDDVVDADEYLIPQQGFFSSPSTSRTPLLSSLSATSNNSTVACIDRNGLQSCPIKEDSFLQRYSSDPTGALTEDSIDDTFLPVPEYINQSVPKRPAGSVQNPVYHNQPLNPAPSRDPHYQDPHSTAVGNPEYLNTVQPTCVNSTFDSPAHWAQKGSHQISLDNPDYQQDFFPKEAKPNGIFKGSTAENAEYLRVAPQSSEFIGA

[6] = target: T2, Epidermal growth factor receptor; test: as §1, with “recombinant” for “recombinant wild type”, “EGFR L858R/T790M (669 to end residues) double mutant” for “EGFR”
[7] = as §1, with “recombinant” for “recombinant wild type”, “EGFR ex19del (746 to 750)/ L858R/C790S (668 to end residues) triple mutant” for “EGFR”
[8] = Inhibition of N-terminal GST tagged recombinant human EGFR L858R/T790M/C790S (668 to end residues) triple mutant expressed in baculovirus infected Sf9 insect cells using 5-FAM-EEPLYINSFPAKKK-CONH peptide as substrate preincubated for 10 mins followed by peptide substrate addition in presence of ATP
[9] = Intrinsic clearance in human liver microsomes; type: ADME, Microsome; details: for Microsomal intrinsic clearance: microsomes
[10] = Intrinsic clearance in dog liver microsomes in presence of NADPH; type: ADME, Canis lupus familiaris, Microsome
In short: (§2)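 Intrinsic clearance measured in isolated liver microsomes of each species with NADPH, expressed in μL/min/mg.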

[11] = Clearance in Sprague-Dawley rat at 1 mg/kg, iv; type: ADME, organism-based; details: in vivo
In short: (§3)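 Sprague–Dawley rats (n = 3), single IV bolus of 1 mg/kg in 10% DMSO, 10% solutol, 80% of a 20% HP-β-CD solution (in water or in saline, depending on compound). Clearance is plasma clearance after the IV bolus.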

[12] = Half life in cynomolgus monkey at 0.5 mg/kg, iv; type: ADME, organism-based, Macaca fascicularis; details: in vivo
In short: (§4)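 Cynomolgus monkeys given a single IV bolus of 0.5 mg/kg in 5% DMSO + 5% kolliphor HS 15 + 90% saline. Clearance is plasma clearance after the bolus.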

[13] = Intrinsic clearance in cynomolgus monkey liver microsomes in presence of NADPH; type: ADME, Macaca fascicularis, Microsome; in short: as §2
[14] = Intrinsic clearance in dog hepatocytes assessed per million cells; type: ADME, cell-based, Canis lupus familiaris, Hepatocyte
In short: (§5)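 Intrinsic clearance measured in isolated hepatocytes of each species, expressed in μL/min/million cells.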

[15] = Intrinsic clearance in rat liver microsomes in presence of NADPH; type: ADME, Microsome; in short: as §2
[16] = Clearance in cynomolgus monkey at 0.5 mg/kg,iv; type: ADME, organism-based, Macaca fascicularis; details: in vivo; in short: as §4
[17] = Intrinsic clearance in rat hepatocytes assessed per million cells; type: ADME, cell-based, Hepatocyte; in short: as §5
[18] = Intrinsic clearance in human liver microsomes in presence of NADPH; type: ADME, Microsome; in short: as §2
[19] = Half life in Sprague-Dawley rat at 1 mg/kg, iv; type: ADME, organism-based; details: in vivo; in short: as §3
[20] = Intrinsic clearance in human hepatocytes assessed per million cells; type: ADME, cell-based, Hepatocyte; in short: as §5
[21] = Oral bioavailability in Sprague-Dawley rat at 5 mg/kg; type: ADME, organism-based; details: in vivo
In short: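 Sprague–Dawley rats (n = 3) received 1 mg/kg IV and 5 mg/kg PO. IV vehicle was 10% DMSO/10% solutol/80% (20% HP-β-CD). PO vehicle was a suspension in 20% solutol in 0.5% MC in water, or a solution matching the IV vehicle, depending on compound.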

[22] = Intrinsic clearance in cynomolgus monkey hepatocytes assessed per million cells; type: ADME, cell-based, Macaca fascicularis, Hepatocyte; in short: as §5
[23] = Unbound clearance in cynomolgus monkey assessed as clearance/free fraction ratio at 0.5 mg/kg, iv; type: ADME, organism-based, Macaca fascicularis; details: in vivo
In short: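 Cynomolgus monkey, 0.5 mg/kg IV bolus in 5% DMSO/5% kolliphor HS 15/90% saline. Unbound clearance = in vivo plasma clearance divided by the free fraction. Free fraction comes from plasma protein binding measured by ultracentrifugation.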

Structure (SMILES) | IC50 [2] [nM] | IC50 [3] [nM] | IC50 [5] [nM] | IC50 [6] [nM] | IC50 [7] [nM] | IC50 [8] [nM] | Microsomal intrinsic clearance [9] [µL/min/mg] | other results
CC(C)c1cnc(N2C[C@H](CS(C)(=O)=O)[C@H]2C)c2cnc(Nc3ccnc(N4CC[C@@H](O)[C@@](C)(F)C4)n3)cc12 | 781 | 270 | 1.7 | 0.2 |  |  |  | efflux ratio [1]: 16; Papp [4]: 5 10^-6 cm/s
CC(C)c1cnc(N2CC[C@@H]2C)c2cnc(Nc3ccnc(N4CC[C@@H](O)[C@@](C)(F)C4)n3)cc12 |  |  | 210 | 106 | 110 | 113 |  | 
CC(C)c1cnc(N2CC(C(=O)N(C)C)C2)c2cnc(Nc3ccnc(N4CC[C@@H](O)[C@@](C)(F)C4)n3)cc12 |  |  |  |  |  |  | 102 | 
CC(C)c1nnc(N2CC[C@H]2C)c2cnc(Nc3ccnc(N4CC[C@@H](O)[C@@](C)(F)C4)n3)cc12 |  | 8170 | 25 | 16 | 9.6 | 12.7 | 96 | 
COCC1CN(c2ncc(C(C)C)c3cc(Nc4ccnc(N5CC[C@@H](O)[C@@](C)(F)C5)n4)ncc23)C1 |  |  | 40 | 11 | 24 | 25 |  | 
CNC(=O)c1cnc(Nc2ccnc(N3CC[C@@H](O)[C@@H](F)C3)n2)cc1NC(C)C | > 25000 | > 10000 | 420 | 99 |  | 105 | 9.1 | 
CC(C)c1cnc(N2CC(C#N)C2)c2cnc(Nc3ccnc(N4CC[C@@H](O)[C@@](C)(F)C4)n3)cc12 |  | 3400 | 17 |  | 4.8 | 5.3 | 85 | 
CNc1ncc(C(C)C)c2cc(Nc3ccnc(N4CC[C@@H](O)[C@@](C)(F)C4)n3)ncc12 |  |  |  |  |  |  | 31 | 
CNc1ncc(C(C)C)c2cc(Nc3ccnc(N4CC[C@@H](O)[C@@H](F)C4)n3)ncc12 | > 25000 | > 10000 | 67 | 50 |  | 46 |  | microsomal CLint ([9]; liver microsomes, read-out: CLH): 19.1 µL/min/mg
CNC(=O)C1CN(c2ncc(C(C)C)c3cc(Nc4ccnc(N5CC[C@@H](O)[C@@](C)(F)C5)n4)ncc23)C1 |  |  | 32 | 1 | 3.4 | 1.1 |  | 
CC(C)c1ncc(N2C[C@H](O)[C@H]2C)c2cnc(Nc3ccnc(N4CC[C@@H](O)[C@@](C)(F)C4)n3)cc12 |  | 4190 | 13 | 1.8 | 8.1 | 10 | 45 | 
CC(C)c1cnc(N2C[C@H](O)[C@H]2C)c2cnc(Nc3ccnc(N4CC[C@@H](O)[C@@](C)(F)C4)n3)cc12 |  |  |  |  |  |  | 25 | 
CC(C)c1ccc(N2C[C@H](CS(C)(=O)=O)[C@H]2C)c2cnc(Nc3ccnc(N4CC[C@@H](O)[C@@](C)(F)C4)n3)cc12 |  |  |  |  |  |  |  | CLH [10]: 20 µL/min/mg; clearance [11]: 25 mL/min/kg; half-life [12]: 2.9 h; CLH [13]: 55 µL/min/mg; CLH [14]: 21 µL/min; CLH [15]: 43 µL/min/mg; clearance [16]: 31.8 mL/min/kg; CLH [17]: 33 µL/min; CLH [18]: 7.2 µL/min/mg; half-life [19]: 1.3 h; Papp [4]: 9 10^-6 cm/s; CLH [20]: 41 µL/min; F [21]: 50%
CNC(=O)c1cnc(Nc2ccnc(N3CCC(O)CC3)n2)cc1NC(C)C | > 25000 | > 10000 | 914 | 290 |  | 266 | 4 | 
CC(C)c1ccc(N2CC(CS(C)(=O)=O)C2)c2cnc(Nc3ccnc(N4CC[C@@H](O)[C@@](C)(F)C4)n3)cc12 |  |  |  |  |  |  |  | clearance [11]: 20 mL/min/kg; half-life [19]: 3 h; Papp [4]: 17 10^-6 cm/s; F [21]: 85%
CC(C)c1ccc(N2C[C@H](O)[C@H]2C)c2cnc(Nc3ccnc(N4CC[C@@H](O)[C@@](C)(F)C4)n3)cc12 |  | 2220 | 19 | 0.5 | 5.5 | 7.5 | 17 | 
CC(C)c1ncc(N2CC[C@H]2C)c2cnc(Nc3ccnc(N4CC[C@@H](O)[C@@](C)(F)C4)n3)cc12 |  | 3420 | 23 | 2.2 | 6 | 9 | 159 | 
CC[C@]1(F)CN(c2nccc(Nc3cc4c(C(C)C)ccc(N5C[C@H](CS(C)(=O)=O)[C@H]5C)c4cn3)n2)CC[C@H]1O | 709 | 761 | 1.8 | 0.5 |  | 0.4 |  | efflux ratio [1]: 4; CLH [13]: 192 µL/min/mg; CLH [22]: 204 uL/min/10^6 cells; CLH [18]: 5.9 µL/min/mg; Papp [4]: 6 10^-6 cm/s; CLH [20]: 48 µL/min
CC(C)c1cnc(N2CC(CS(C)(=O)=O)C2)c2cnc(Nc3ccnc(N4CC[C@@H](O)[C@@](C)(F)C4)n3)cc12 |  |  |  |  |  |  | 9.6 | clearance [11]: 67 mL/min/kg; half-life [19]: 1.6 h; F [21]: 2%
COC1CN(c2ncc(C(C)C)c3cc(Nc4ccnc(N5CC[C@@H](O)[C@@](C)(F)C5)n4)ncc23)C1 |  |  | 24 | 3.4 | 6.3 | 7.2 | 91 | 
CC(C)c1cnc(N2CC(O)C2)c2cnc(Nc3ccnc(N4CC[C@@H](O)[C@@](C)(F)C4)n3)cc12 |  | 5520 | 41 | 3.6 | 8.1 | 11 | 43 | 
CC(C)c1ccc(N2C[C@H](CS(C)(=O)=O)[C@H]2C)c2cnc(Nc3ccnc(N4CC[C@@](C)(O)[C@@H](F)C4)n3)cc12 | 1210 | 1090 | 3.8 | 0.4 |  | 0.5 |  | efflux ratio [1]: 3; half-life [12]: 4.8 h; CLH [13]: 23 µL/min/mg; CLH [22]: 1.5 uL/min/10^6 cells; Ratio [23]: 170; clearance [16]: 8.8 mL/min/kg; CLH [18]: 5.1 µL/min/mg; Papp [4]: 5 10^-6 cm/s; CLH [20]: 3.2 µL/min
CO[C@@H]1[C@H](O)CN(c2nccc(Nc3cc4c(C(C)C)ccc(N5C[C@H](CS(C)(=O)=O)[C@H]5C)c4cn3)n2)CC1(F)F | 191 | 810 | 2.6 | 0.7 |  |  |  | efflux ratio [1]: 2; half-life [12]: 4.5 h; CLH [13]: 25 µL/min/mg; CLH [22]: 49 uL/min/10^6 cells; Ratio [23]: 294; clearance [16]: 9.1 mL/min/kg; CLH [18]: 19 µL/min/mg; Papp [4]: 8 10^-6 cm/s; CLH [20]: 16 µL/min
CC(C)c1cnc(N2CCC2)c2cnc(Nc3ccnc(N4CC[C@@H](O)[C@@](C)(F)C4)n3)cc12 | 8670 |  | 20 | 2.1 | 9.1 | 12 | 106 | 
CC(C)c1cnc(N2CCCC2)c2cnc(Nc3ccnc(N4CC[C@@H](O)[C@@](C)(F)C4)n3)cc12 |  |  | 52 |  | 23 | 21.5 | 65 | 
CC(C)c1cnc(N2CC[C@H]2C)c2cnc(Nc3ccnc(N4CC[C@@H](O)[C@@](C)(F)C4)n3)cc12 | 9960 | 7290 | 7 | 0.3 | 0.8 |  | 80 | 
